Where “and” joins values, the source holds several entries; their conditions need not be identical. Equal entries are not always repeated.
Legend:
HEK-293T = assay: Multiplex assay against HEK293T; type: toxicity, cell-based; conditions: human
Procedure, shortened: (§1)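 Phenotypes for tubulin, mitochondrial mass and membrane permeability are expressed as per cents of healthy-nucleus cells. Cells were stained live at seeding with Hoechst33342, BioTracker Green Microtubule Cytoskeleton Dye, MitoTracker Red and Annexin V Alexa Fluor 680, then imaged after compound addition on a CQ1 microscope at 37°C and 5% CO2. Machine-learning gating in CellPathfinder separated Hoechst high-intensity objects from normal cells, divided normal cells by nuclear state (healthy, pyknosed, fragmented) and divided pyknosed cells into mitotic or apoptotic.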

U2OS = assay: Multiplex assay against U2OS; type: toxicity, cell-based; conditions: human; procedure, shortened: as §1
[1] = 24 h, 1 µM, compound concentration 1 uM
[2] = 24 h, 10 µM, compound concentration 10 uM
[3] = 48 h, 1 µM, compound concentration 1 uM
[4] = 48 h, 10 µM, compound concentration 10 uM
[5] = 12 h, 1 µM, compound concentration 1 uM
[6] = 12 h, 10 µM, compound concentration 10 uM

CN(C)CCCn1cc(C2=C(c3c[nH]c4ccccc34)C(=O)NC2=O)c2ccccc21 [GF-109203]
Population Pyknosed Nuclei (%) (HEK-293T; [1]): 24.45% and 69.88% | Population Tubulin-Different-Phenotype (%) (HEK-293T; [1]): 17.62% and 12.2% | Population Apoptotic (%) (HEK-293T; [2]): 27.17% and 24.46% | Population Fragmented Nuclei (%) (HEK-293T; [2]): 2.62% and 2.48% | Population Hoechst High Intensity Objects (%) (HEK-293T; [2]): 0% | Population Membrane Permeable-Phenotype (%) (HEK-293T; [2]): 0% | Population Mitochondria Different-Phenotype (%) (HEK-293T; [2]): 40.74% and 16.67% | Population Mitotic Cells (%) (HEK-293T; [2]): 72.83% and 75.54% | Population Normal (%) (HEK-293T; [2]): 100% | Population Pyknosed Nuclei (%) (HEK-293T; [2]): 50.29% and 86.34% | Population Tubulin-Different-Phenotype (%) (HEK-293T; [2]): 84.57% and 50% | Total Cell Count (HEK-293T; [2]): 344 and 161 | Population Apoptotic (%) (HEK-293T; [3]): 10.45% and 22.58% | Population Fragmented Nuclei (%) (HEK-293T; [3]): 0.57% and 1.08% | Population Healthy Nuclei (%) (HEK-293T; [3]): 84.04% and 48.92% | Population Hoechst High Intensity Objects (%) (HEK-293T; [3]): 0% | Population Membrane Permeable-Phenotype (%) (HEK-293T; [3]): 3.01% and 1.1% | Population Mitochondria Different-Phenotype (%) (HEK-293T; [3]): 32.1% and 38.46% | Population Mitotic Cells (%) (HEK-293T; [3]): 89.55% and 77.42% | Population Normal (%) (HEK-293T; [3]): 100% | Population Apoptotic (%) (HEK-293T; [4]): 45.68% and 29.41% | Population Fragmented Nuclei (%) (HEK-293T; [4]): 1.92% and 2.34% | Population Healthy Nuclei (%) (HEK-293T; [4]): 46.15% and 18.13% | Population Hoechst High Intensity Objects (%) (HEK-293T; [4]): 0% and 0.58% | Population Membrane Permeable-Phenotype (%) (HEK-293T; [4]): 1.39% and 9.68% | Population Mitochondria Different-Phenotype (%) (HEK-293T; [4]): 87.5% and 58.06% | Population Mitotic Cells (%) (HEK-293T; [4]): 54.32% and 70.59% | Population Normal (%) (HEK-293T; [4]): 100% and 99.42% | Population Pyknosed Nuclei (%) (HEK-293T; [4]): 51.92% and 79.53% | Total Cell Count (HEK-293T; [4]): 312 and 172 | Population Apoptotic (%) (U2OS; [5]): 29.27% and 38.1% | Population Healthy Nuclei (%) (U2OS; [5]): 87.6% and 71.08% | Population Hoechst High Intensity Objects (%) (U2OS; [5]): 0% | Population Membrane Permeable-Phenotype (%) (U2OS; [5]): 1.47% and 5.52% | Population Mitotic Cells (%) (U2OS; [5]): 70.73% and 61.9% | Population Normal (%) (U2OS; [5]): 100% | Population Pyknosed Nuclei (%) (U2OS; [5]): 10.59% and 10.29% | Population Tubulin-Different-Phenotype (%) (U2OS; [5]): 1.77% and 1.38% | Total Cell Count (U2OS; [5]): 387 and 204 | Population Apoptotic (%) (U2OS; [6]): 35.21% and 37.14% | Population Fragmented Nuclei (%) (U2OS; [6]): 1.16% and 5.8% | Population Healthy Nuclei (%) (U2OS; [6]): 78.32% and 68.84% | Population Hoechst High Intensity Objects (%) (U2OS; [6]): 0% | Population Membrane Permeable-Phenotype (%) (U2OS; [6]): 49.08% and 62.11% | Population Mitotic Cells (%) (U2OS; [6]): 64.79% and 62.86% | Population Normal (%) (U2OS; [6]): 100% | Population Pyknosed Nuclei (%) (U2OS; [6]): 20.52% and 25.36% | Population Tubulin-Different-Phenotype (%) (U2OS; [6]): 70.11% and 53.68% | Total Cell Count (U2OS; [6]): 346 and 138 | Population Apoptotic (%) (U2OS; [1]): 38.98% and 53.33% | Population Healthy Nuclei (%) (U2OS; [1]): 87.5% and 70.09% | Population Hoechst High Intensity Objects (%) (U2OS; [1]): 0.19% and 0% | Population Membrane Permeable-Phenotype (%) (U2OS; [1]): 1.34% and 5.49% | Population Mitochondria Different-Phenotype (%) (U2OS; [1]): 0% and 15.85% | Population Mitotic Cells (%) (U2OS; [1]): 61.02% and 46.67% | Population Normal (%) (U2OS; [1]): 99.81% and 100% | Population Pyknosed Nuclei (%) (U2OS; [1]): 11.52% and 12.82% | Population Tubulin-Different-Phenotype (%) (U2OS; [1]): 0.89% and 2.44% | Total Cell Count (U2OS; [1]): 513 and 234 | Population Apoptotic (%) (U2OS; [2]): 66.23% and 81.33% | Population Fragmented Nuclei (%) (U2OS; [2]): 2.13% and 6.99% | Population Healthy Nuclei (%) (U2OS; [2]): 51.98% and 40.56% | Population Hoechst High Intensity Objects (%) (U2OS; [2]): 0% | Population Membrane Permeable-Phenotype (%) (U2OS; [2]): 35.67% and 50% | Population Mitotic Cells (%) (U2OS; [2]): 33.77% and 18.67% | Population Normal (%) (U2OS; [2]): 100% | Population Pyknosed Nuclei (%) (U2OS; [2]): 45.9% and 52.45% | Population Tubulin-Different-Phenotype (%) (U2OS; [2]): 60.23% and 58.62% | Total Cell Count (U2OS; [2]): 329 and 143 | Population Apoptotic (%) (U2OS; [3]): 41.25% and 46.51% | Population Healthy Nuclei (%) (U2OS; [3]): 88.82% and 68.86% | Population Hoechst High Intensity Objects (%) (U2OS; [3]): 0% and 0.34% | Population Membrane Permeable-Phenotype (%) (U2OS; [3]): 1.36% and 5.03% | Population Mitochondria Different-Phenotype (%) (U2OS; [3]): 0% and 16.08% | Population Mitotic Cells (%) (U2OS; [3]): 58.75% and 53.49% | Population Normal (%) (U2OS; [3]): 100% and 99.66% | Population Pyknosed Nuclei (%) (U2OS; [3]): 8.77% and 14.88% | Population Tubulin-Different-Phenotype (%) (U2OS; [3]): 0.99% and 3.02% | Population Apoptotic (%) (U2OS; [4]): 86.32% and 90.65% | Population Fragmented Nuclei (%) (U2OS; [4]): 6.15% and 9.46% | Population Healthy Nuclei (%) (U2OS; [4]): 28.62% and 18.24% | Population Hoechst High Intensity Objects (%) (U2OS; [4]): 0.31% and 0% | Population Mitochondria Different-Phenotype (%) (U2OS; [4]): 24.73% and 55.56% | Population Mitotic Cells (%) (U2OS; [4]): 13.68% and 9.35% | Population Normal (%) (U2OS; [4]): 99.69% and 100% | Population Pyknosed Nuclei (%) (U2OS; [4]): 65.23% and 72.3% | Population Tubulin-Different-Phenotype (%) (U2OS; [4]): 63.44% and 37.04% | Total Cell Count (U2OS; [4]): 326 and 148
